The list is not random: actives were taken first. Their share in the collection is about 2.5%.
SR-BI uptake up – activators of SR-BI mediated DiI-HDL uptake, primary screen, ldlA[mSR-BI] CHO cells, DiI fluorescence | 3 h; 100 = double the neutral-control signal | activation, % at 12.5 µM | 320,000 compounds, 0.096% hits;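 active = mean replicate activation of at least 60% and every replicate at or above 60%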
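Assay system: LDL receptor-deficient CHO ldlA cells overexpressing murine SR-BI / Medium: BSA-supplemented, HEPES-buffered Ham's F12, pH 7.4 / Probe or stimulus: DiI-labelled HDL at 10 µg/mL final / Timing: compound with DiI-HDL co-incubation, 3 h at 37 °C / Technique: bottom-read cell fluorescence after medium removal, ex 550/em 595 nm / Measure: HDL uptake via cellular fluorescence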
Dyrk1A ADPGlo – rat Dyrk1A kinase inhibitors, primary screen, biochemical, single point, plate reader; ADP-Glo luminescence, NFATc1 peptide; inhibition, % at 12.5 µM; 310,000 compounds, 0.43% hits; AID 504441, 2011
SR-BI HDL uptake – inhibitors of SR-BI mediated HDL lipid uptake, primary screen, ldlA[mSR-BI] cells, fluorescence, single point | ldlA[mSR-BI] CHO cells, DiI-HDL uptake fluorescence, 3 h | inhibition, % at 12.5 µM | 320,000 compounds, 0.96% hits | AID 488896, 2010;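 active = mean replicate inhibition of at least 70% and a set share of replicates each scoring 70 or more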
CDK5 inh – inhibitors of human CDK5/p35 kinase, primary screen, biochemical, single concentration. Cyclin-dependent kinase 5 (Homo sapiens) + Cyclin-dependent kinase 5 activator 1 (Homo …. Recombinant CDK5/p35, ADP-Glo luminescence, 60 min. inhibition, % at 10 µM. 330,000 compounds, 0.01% hits. AID 488839, 2010;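 active = highest replicate inhibition of at least 50% and at least 75% of replicates reaching 50%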
dFosB act-1 – activators of delta FosB homodimer, primary screen, biochemical, fluorescence polarization, TAMRA-CDK5 oligo, single point; Protein FosB (Mus musculus), P13346; purified delta FosB; percent of positive-control signal above neutral wells; activation, % at 25 µM; 340,000 compounds, 0.99% hits;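 active = mean activation above about 17%, with every replicate also reaching it, limit read from the data, passing the limit was not always enough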
Target sequence (P13346 whole entry, looked up): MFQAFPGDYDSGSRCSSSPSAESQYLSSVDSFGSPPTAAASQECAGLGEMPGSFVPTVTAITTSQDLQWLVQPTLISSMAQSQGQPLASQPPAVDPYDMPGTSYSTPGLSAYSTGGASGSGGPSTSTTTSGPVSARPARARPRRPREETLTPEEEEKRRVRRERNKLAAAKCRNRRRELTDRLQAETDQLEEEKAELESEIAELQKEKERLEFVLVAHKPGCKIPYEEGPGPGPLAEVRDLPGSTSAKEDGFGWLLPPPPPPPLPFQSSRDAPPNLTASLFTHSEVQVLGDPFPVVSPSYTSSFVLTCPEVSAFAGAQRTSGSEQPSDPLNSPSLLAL
NSD2 HMT inh – NSD2 histone methyltransferase inhibitors, primary screen, biochemical, AlphaScreen, single concentration, set 2 | Histone-lysine N-methyltransferase NSD2 (Homo sapiens), O96028 | NSD2 peptide methylation, 120 min | inhibition, % at 12.5 µM | 310,000 compounds, 0.54% hits | AID 743445, 2014
dFosB act-2 – activators of mouse delta FosB DNA binding, confirmation, biochemical, fluorescence polarization, TAMRA-CDK5 oligo, cherry-picked samples; activation, % at 24.9 µM; 2,400 tested, under 10 active; shares compounds with dFosB act-1; purified delta FosB; normalised: neutral wells 0, positive control 100;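 active = highest replicate activation at or above 34% and every replicate reaching that threshold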;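 note: higher polarization means more probe DNA bound by delta FosB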
Each line names hits and unclear results; the compound was inactive in the other large screens (follow-up assays come after a bar, where shown). Cut-off read from the data, not from the text of the source, unless noted: active = inhibition above about 50%; inactive = the rest.

COc1ccc(NC(=O)CN(c2ccc(OC)cc2)S(=O)(=O)c2ccc(OC)c(OC)c2)cc1	dFosB act-1 52 | dFosB act-2 inactive
COC(=O)COc1ccc(/C=C2\SC(=O)N(CC(=O)Nc3ccccc3F)C2=O)cc1	dFosB act-1 32.7 | dFosB act-2 inactive
Cc1cc(C)cc(NC(=O)Cn2nnc(C(=O)NCc3ccc(F)cc3)c2N)c1	dFosB act-1 57.8 | dFosB act-2 inactive
Cc1ccc(/C=N/NC(=O)c2cc3c(ccc4ccccc43)o2)o1	dFosB act-1 25 | dFosB act-2 inactive
CCOC(=O)/C=C/C(=O)Nc1ccc(S(=O)(=O)Nc2c(C)cc(C)cc2C)cc1	dFosB act-1 20 | dFosB act-2 inactive
CCOc1cc2[nH]c(=O)n(CCc3ccc(OC)c(OC)c3)c(=O)c2cc1OCC	dFosB act-1 25.3 | dFosB act-2 inactive
COc1ccc(-c2cc(C(=O)N/N=C/c3ccc4c(c3)OCO4)c3ccccc3n2)c(OC)c1	none
NC(=O)c1ccc(NC(=O)CNC(=O)c2sc3ccccc3c2Cl)cc1	dFosB act-1 38 (no result: Dyrk1A ADPGlo) | dFosB act-2 inactive
N#Cc1ccccc1Cn1c(=O)n(CCCC(=O)NCc2ccc3c(c2)OCO3)c(=O)c2ccccc21	none
COc1ccc(-c2csc(NC(=S)NC(=O)c3ccc(S(=O)(=O)N(C)C)cc3)n2)cc1OC	dFosB act-1 29 | dFosB act-2 inactive
Cc1ccc(-c2csc(C(O)c3ccccc3)n2)cc1C (stereo unspecified)	none (no result: SR-BI uptake up, Dyrk1A ADPGlo, SR-BI HDL uptake, CDK5 inh, dFosB act-1)
O=C(N/N=C/c1cccnc1)c1cc2c(ccc3ccccc32)o1	dFosB act-1 32 | dFosB act-2 inactive
COc1ccc(-c2cc(C(=O)Nc3nc4ccccc4s3)c3ccccc3n2)cc1OC	SR-BI HDL uptake 75, dFosB act-1 65 | dFosB act-2 inconclusive
Cc1cc(C)cc(NC(=O)Cn2nnc(C(=O)NCc3ccccc3Cl)c2N)c1	dFosB act-1 40.8 | dFosB act-2 inactive
CCOc1ccccc1C(=O)Nc1ccc2nc(C)[nH]c(=O)c2c1	none (no result: SR-BI uptake up, Dyrk1A ADPGlo, SR-BI HDL uptake, CDK5 inh, dFosB act-1)
O=C(NCc1ccccc1Cl)c1ccc(NC2=NC3CS(=O)(=O)CC3S2)cc1 (stereo unspecified)	dFosB act-1 29 (no result: NSD2 HMT inh) | dFosB act-2 inactive
Nc1cccc(C(=O)OCC(=O)Nc2cccc3c2C(=O)c2ccccc2C3=O)c1	none
Cc1[nH]c2ccc(C(=O)NCc3ccccn3)cc2c1C	none (no result: Dyrk1A ADPGlo, CDK5 inh)
C/C(=N\Nc1ccc(C(=O)c2c(C)cc3ccccn23)cc1[N+](=O)[O-])c1ccc(O)cc1	none (no result: SR-BI uptake up, SR-BI HDL uptake)
CCCCCCc1c(O)nc(SCCN(C)C)[nH]c1=O	none (no result: SR-BI uptake up, SR-BI HDL uptake, NSD2 HMT inh)
COc1ccc2c(c1)Sc1ccc(Cl)cc1N2	none (no result: SR-BI uptake up, Dyrk1A ADPGlo, SR-BI HDL uptake, CDK5 inh, dFosB act-1)
C#CCOCCOCCOCCNc1nc(N2CCN(C(=O)[C@H](CCCCN)n3cc([C@@H](N)CC(C)C)nn3)CC2)nc(N2CCN(C(=O)[C@H](CCCCN)n3cc([C@@H](N)CC(C)C)nn3)CC2)n1	dFosB act-1 18.8 (no result: NSD2 HMT inh) | dFosB act-2 inconclusive
COC(=O)c1ccc2c(=O)n(Cc3ccc(C(=O)NCCCN4CCOCC4)cc3)c(=S)[nH]c2c1	dFosB act-1 29.1 | dFosB act-2 inactive
COc1ccc(S(=O)(=O)Nc2nc3ccccc3nc2Nc2cccc(C(=O)O)c2)cc1	none
O=C(O)Cc1sc(Nc2ccc(F)cc2)nc1-c1cccs1	none
O=S(=O)(NC1CC1)c1ccc(S(=O)(=O)N2CCCC3(CCCCC3)C2)cc1	dFosB act-1 16 (no result: NSD2 HMT inh) | dFosB act-2 inactive
